Test results published in ChEMBL document CHEMBL1134605, “Cytotoxic responses to aromatic ring and configurational variations in alpha-conidendrin, podophyllotoxin, and sikkimotoxin derivatives” (J Med Chem, 2001).
In brackets after ≈: the same amount, converted by molar mass.

Columns and labels:
CCRF-CEM [1] = experiment: Cytotoxicity was assessed using human leukemic cell line CCRF-CEM; type: functional, cell-based
Summary of the method: (§1)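 Viability was read by a modified tetrazolium dye reduction method. Cells were harvested in logarithmic growth and seeded at 6.7 × 10^4 cells/well. They were grown in RPMI 1640 with L-glutamine and 10% FBS and cultured with the compounds. The IC50 was taken as the read-out.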

CCRF-CEM [2] = experiment: Relative potency compared to cytotoxicity against CCRF-CEM cell line of etoposide; type: functional, Homo sapiens
Summary of the method: (§2)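 Relative potency compares each compound with etoposide, the reference, using IC50s from the same modified tetrazolium dye reduction viability assay. Cells were seeded at 6.7 × 10^4 cells/well in RPMI 1640 with L-glutamine and 10% FBS.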

HL-60 [3] = experiment: Cytotoxicity was assessed using vincristine-resistant human leukemic cell line HL60/Vinc; type: functional, cell-based
Summary of the method: (§3)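 Modified tetrazolium dye reduction viability assay on log-phase cells seeded at 6.7 × 10^4 cells/well in RPMI 1640 with L-glutamine and 10% FBS, cultured with compounds. HL60/ADR overexpresses MRP but not Pgp; HL60/Vinc overexpresses Pgp but not MRP. IC50 values are averages of 2 determinations from a single experiment.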

HL-60 [4] = experiment: Resistance factor was determined using the ratio of (IC50) of drug resistance cells/drug sensitive cells in HL60/Vinc cell line; type: functional, Homo sapiens
Summary of the method: (§4)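 Resistance factor = IC50 in the drug-resistant line (HL60/ADR, which overexpresses MRP, or HL60/Vinc, which overexpresses Pgp) divided by IC50 in the drug-sensitive cells. IC50s came from the tetrazolium dye reduction viability assay, as averages of 2 determinations in a single experiment.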

HL-60 [5] = experiment: Resistance factor was determined using the ratio of (IC50) of drug resistance cells/drug sensitive cells in HL60/ADR cell line; type: functional, Homo sapiens; summary of the method: as §4
HL-60 [6] = experiment: Cytotoxicity was assessed using drug-sensitive human leukemic cell line HL60/S; type: functional, cell-based; summary of the method: as §1
HL-60 [7] = experiment: Cytotoxicity was assessed using adriamycin-resistant human leukemic cell line HL60/ADR; type: functional, cell-based; summary of the method: as §3
HL-60 [8] = experiment: Relative potency compared to cytotoxicity against HL60/S cell line of etoposide; type: functional, Homo sapiens; summary of the method: as §2
CCRF-CEM [9] = experiment: Relative potency in comparison to etoposide; type: functional, Homo sapiens; summary of the method: as §2
[10] = Homo sapiens, HL-60, read-out: IC50

| Structure (SMILES) | IC50 (CCRF-CEM [1]) | Relative potency (CCRF-CEM [2]) | IC50 (HL-60 [3]) | RF (HL-60 [4]) | RF (HL-60 [5]) | IC50 (HL-60 [6]; [10]) | IC50 (HL-60 [7]; [10]) | Relative potency (HL-60 [8]) | IC50 (HL-60 [6]; hl-60) | Relative potency (CCRF-CEM [9]) | IC50 (HL-60 [7]; hl-60) |
| --- | --- | --- | --- | --- | --- | --- | --- | --- | --- | --- | --- |
| COc1cc([C@H]2c3cc4c(cc3C[C@H]3COC[C@@H]32)OCO4)cc(OC)c1OC | 8.15 µg/mL (≈ 21.2 µM) | 0.14 | 3.06 µg/mL (≈ 7.96 µM) | 0.4 | 0.7 | 7.09 µg/mL (≈ 18.5 µM) | 4.86 µg/mL (≈ 12.6 µM) | 0.23 |  |  |  |
| COc1ccc([C@@H]2c3cc(OC)c(OC)cc3C[C@H]3COC[C@@H]32)cc1OC | 38.5 µg/mL (≈ 104 µM) | 0.03 | 36.1 µg/mL (≈ 97.4 µM) | 0.3 | 0.2 |  | 23.3 µg/mL (≈ 63 µM) | 0.01 | 117.178 µg/mL (≈ 316 µM) |  |  |
| COc1ccc([C@H]2c3cc(OC)c(OC)cc3C[C@H]3COC[C@@H]32)cc1OC | 21.9 µg/mL (≈ 59 µM) | 0.05 | 14.7 µg/mL (≈ 39.8 µM) | 0.4 | 0.7 | 36.3 µg/mL (≈ 97.9 µM) | 26.1 µg/mL (≈ 70.3 µM) | 0.05 |  |  |  |
| COc1cc2c(cc1OC)C(c1cc(OC)c(OC)c(OC)c1)[C@H]1COC[C@@H]1C2 (some centres not stated) | 0.47 µg/mL (≈ 1.17 µM) | 2.4 | 0.314 µg/mL (≈ 0.784 µM) | 0.6 | 0.7 | 0.533 µg/mL (≈ 1.33 µM) | 0.362 µg/mL (≈ 0.904 µM) | 3.08 |  |  |  |
| COc1cc([C@@H]2c3cc4c(cc3C[C@H]3COC[C@@H]32)OCO4)cc(OC)c1OC | 0.043 µg/mL (≈ 0.112 µM) | 27 | 0.015 µg/mL (≈ 0.039 µM) | 0.5 | 0.6 | 0.03 µg/mL (≈ 0.078 µM) | 0.019 µg/mL (≈ 0.0494 µM) | 54.8 |  |  |  |
| COc1cc([C@@H]2c3cc4c(cc3[C@@H](O[C@@H]3O[C@@H]5CO[C@@H](C)O[C@H]5[C@H](O)[C@H]3O)[C@H]3COC(=O)[C@H]23)OCO4)cc(OC)c1O [ETOPOSIDE] | 1.15 µg/mL (≈ 1.95 µM) |  | 18.1 µg/mL (≈ 30.7 µM) | 11 | 33 | 1.64 µg/mL (≈ 2.79 µM) |  |  |  | 1 | 54.94 µg/mL (≈ 93.3 µM) |
